Publication PMC3846175 (Bioorganic & medicinal chemistry, 2013)
“And” between values parts separate entries of the source, which are not always exact repeats. Equal values may be shown once. Where a name gives a salt, the structure may show the parent alone. Read-outs that look alike come from different tables or passages of the source.

What was measured:
T. b. r. STIB900 [1] = details: mouse, ref [10], [14], [16], [23], cited from earlier work
T. b. brucei GVR35 [2] = details: mouse; po 100 mg/kg for 5 days; ref [5]; cited from earlier work
[3] = test system: Trypanosoma brucei rhodesiense STIB900; details: read-out: T. b. r. IC50; strain STIB900; comparator data; ref [10], [16]; cited from earlier work
Plasmodium falciparum K1 [4] = details: read-out: P. f. IC50; strain K1; comparator data; ref [10], [16]; cited from earlier work
T. b. r. STIB900 [5] = assay: T. b. r. STIB900 acute mouse model; format: in vivo, Trypanosoma brucei rhodesiense
poly(dA-dT)2 = assay: Thermal melting; format: binding
T. b. brucei GVR35 [6] = assay: T. b. brucei GVR35 CNS mouse model; format: in vivo, Trypanosoma brucei brucei
Method in brief: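 Second-stage (CNS) infection model in mice with T. b. brucei GVR35. The test compound was given orally at 100 mg/kg for 5 days, and a 10-day course was also run. The comparator was diminazene, given as a single 40 mg/kg intraperitoneal dose. Survival was the endpoint. Protocols were approved by the Canton Basel-Stadt veterinary authorities.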

Plasmodium falciparum K1 [7] = assay: In vitro assay with P. f. K1 strain; format: cell-based; details: IC50 ratio
[8] = po 100 mg/kg for 5 days, 100 mg/kg

N=C(N)c1ccc(-c2ccc(-c3ccc(C(=N)N)cc3)o2)cc1 [2a, furamidine]
Cures (mice that survive and are parasite free for 60 days) (T. b. r. STIB900 [1]; ip 5 mg/kg daily for 4 days): 1/4
Survival (average days of survival) (T. b. r. STIB900 [1]; ip 5 mg/kg daily for 4 days): >46 days
Cures (mice that survive and are parasite free for 60 days) (T. b. r. STIB900 [1]; ip 20 mg/kg daily for 4 days): 3/4
Survival (average days of survival) (T. b. r. STIB900 [1]; ip 20 mg/kg daily for 4 days): >57.75 days

N=C(NO)c1ccc(-c2ccc(-c3ccc(/C(N)=N\O)cc3)o2)cc1 [2b]
Cures (mice that survive and are parasite free for 60 days) (T. b. r. STIB900 [1]; po 100 mg/kg daily for 4 days, 100 mg/kg): no cure and 0/4

CONC(=N)c1ccc(-c2ccc(-c3ccc(C(=N)NOC)cc3)o2)cc1 [2c, pafuramidine]
Cures (mice that survive and are parasite free for 60 days) (T. b. r. STIB900 [1]; po 10 mg/kg daily for 4 days): 4/4
Survival (average days of survival) (T. b. r. STIB900 [1]; po 10 mg/kg daily for 4 days): >60 days
Cures (mice that survive and are parasite free for 60 days) (T. b. r. STIB900 [1]; po 25 mg/kg daily for 4 days): 4/4
Survival (average days of survival) (T. b. r. STIB900 [1]; po 25 mg/kg daily for 4 days): >60 days
MSD (mean survival days) (T. b. brucei GVR35 [2]): >167.8 days
No. of mice cured (survival >180 days without parasitemia relapse) (T. b. brucei GVR35 [2]): 3/5

N=C(N)c1ccc(-c2ccc(-c3ccc(C(=N)N)cn3)o2)cc1 [3a]
IC50 [3]: 6.5 nM
IC50 (Plasmodium falciparum K1 [4]): 6.5 nM
Cures (mice that survive and are parasite free for 60 days) (T. b. r. STIB900 [1]; ip 5 mg/kg daily for 4 days): 3/4
Survival (average days of survival) (T. b. r. STIB900 [1]; ip 5 mg/kg daily for 4 days): >54.5 days
Cures (mice that survive and are parasite free for 60 days) (T. b. r. STIB900 [1]; ip 20 mg/kg daily for 4 days): 4/4
Survival (average days of survival) (T. b. r. STIB900 [1]; ip 20 mg/kg daily for 4 days): >60 days

CO/N=C(\N)c1ccc(-c2ccc(-c3ccc(/C(N)=N/OC)cn3)o2)cc1 [3c]
Cures (mice that survive and are parasite free for 60 days) (T. b. r. STIB900 [1]; po 25 mg/kg daily for 4 days): 4/4
Survival (average days of survival) (T. b. r. STIB900 [1]; po 25 mg/kg daily for 4 days): >60 days
MSD (mean survival days) (T. b. brucei GVR35 [2]): >180 days
No. of mice cured (survival >180 days without parasitemia relapse) (T. b. brucei GVR35 [2]): 5/5

N=C(N)c1ccc(-c2ccc(-c3ccc(C(=N)N)cn3)o2)nc1 [4a]
IC50 [3]: 21 nM
IC50 (Plasmodium falciparum K1 [4]): 83 nM
Cures (mice that survive and are parasite free for 60 days) (T. b. r. STIB900 [1]; ip 5 mg/kg daily for 4 days): 3/4
Survival (average days of survival) (T. b. r. STIB900 [1]; ip 5 mg/kg daily for 4 days): >49.5 days
Cures (mice that survive and are parasite free for 60 days) (T. b. r. STIB900 [1]; ip 20 mg/kg daily for 4 days): 4/4
Survival (average days of survival) (T. b. r. STIB900 [1]; ip 20 mg/kg daily for 4 days): >60 days

CO/N=C(\N)c1ccc(-c2ccc(-c3ccc(/C(N)=N/OC)cn3)o2)nc1 [4c]
Cures (mice that survive and are parasite free for 60 days) (T. b. r. STIB900 [1]; po 25 mg/kg daily for 4 days): 2/4
Survival (average days of survival) (T. b. r. STIB900 [1]; po 25 mg/kg daily for 4 days): >42 days
MSD (mean survival days) (T. b. brucei GVR35 [2]): >180 days
No. of mice cured (survival >180 days without parasitemia relapse) (T. b. brucei GVR35 [2]): 5/5

N=C(N)c1ccc(-c2cncc(-c3ccc(C(=N)N)cc3F)n2)c(F)c1 [15b, 2,6-Di-(4′-amidino-2′-fluorophenyl)pyrazine hydrochloride]
Cures (mice that survive and are parasite free for 60 days) (T. b. r. STIB900 [5]; ip 5 mg/kg daily for 4 days): no cures

N=C(N)c1ccc(-c2cncc(-c3ccc(C(=N)N)cn3)n2)cc1 [19a, 2-(4′-amidinophenyl)-6-(5′-amidinopyridin-2′-yl)pyrazine hydrochloride]
Decrease in ΔTm value relative to parent compound 10 (poly(dA-dT)2): 2 °C

N=C(N)c1ccc(-c2cncc(-c3ccc(C(=N)N)cn3)n2)nc1 [23a, 2,6-Di-(5′-amidinopyridin-2′-yl)pyrazine hydrochloride]
Decrease in ΔTm value relative to parent compound 10 (poly(dA-dT)2): 3.9 °C

N=C(N)c1ccc(-c2cncc(-c3ccc(C(=N)N)nc3)n2)cn1 [23b, 2,6-Di-(2′-amidinopyridin-5′-yl)pyrazine hydrochloride]
Decrease in ΔTm value relative to parent compound 10 (poly(dA-dT)2): 3.0 °C

N/C(=N\O)c1ccc(-c2cncc(-c3ccc(/C(N)=N\O)nc3)n2)cn1 [24b, 2,6-Di-(2′-N-hydroxyamidinopyridin-5′-yl)pyrazine hydrochloride]
Cures (mice that survive and are parasite free for 60 days) (T. b. r. STIB900 [5]; po 25 mg/kg daily for 4 days): cures of all mice
MSD (mean survival days) (T. b. brucei GVR35 [6]; po 100 mg/kg for 5 days): 67.2 days
No. of mice cured (survival >180 days without parasitemia relapse) (T. b. brucei GVR35 [6]; [8]): not curative and 0/5

CO/N=C(\N)c1ccc(-c2cncc(-c3ccc(/C(N)=N\OC)cn3)n2)nc1 [25a, 2,6-Di-(5′-N-methoxyamidinopyridin-2′-yl)pyrazine hydrochloride]
MSD (mean survival days) (T. b. brucei GVR35 [6]; po 100 mg/kg for 5 days): 95.2 days
No. of mice cured (survival >180 days without parasitemia relapse) (T. b. brucei GVR35 [6]; [8]): not curative and 0/5

N=C(N)c1ccc(-c2cnc(-c3ccc(C(=N)N)cc3)cn2)cc1 [compound 6]
IC50 [3]: 18 nM
IC50 (Plasmodium falciparum K1 [4]): 0.4 nM
Cures (mice that survive and are parasite free for 60 days) (T. b. r. STIB900 [1]; ip 5 mg/kg daily for 4 days, 5 mg/kg): no cure and 0/4

N=C(N)c1ccc(-c2cncc(-c3ccc(C(=N)N)cc3)n2)cc1 [compound 10, 2,6-Di-(4′-amidinophenyl)pyrazine hydrochloride]
Fold less potent than 6 against P. f. (Plasmodium falciparum K1 [7]): 25 fold

N/C(=N\O)c1ccc(-c2cncc(-c3ccc(/C(N)=N/O)cc3)n2)cc1 [compound 11, 2,6-Di-(4′-N-hydroxyamidinophenyl)pyrazine hydrochloride]
Cures (mice that survive and are parasite free for 60 days) (T. b. r. STIB900 [5]; po 25 mg/kg daily for 4 days): cures of all mice
No. of mice cured (survival >180 days without parasitemia relapse) (T. b. brucei GVR35 [6]; [8]): no cures and 0/5

CO/N=C(\N)c1ccc(-c2cncc(-c3ccc(/C(N)=N\OC)cc3)n2)cc1 [compound 12, 2,6-Di-(4′-N-methoxyamidinophenyl)pyrazine hydrochloride]
No. of mice cured (survival >180 days without parasitemia relapse) (T. b. brucei GVR35 [6]; po 100 mg/kg for 5 days): 2/5
No. of mice cured (survival >180 days without parasitemia relapse) (T. b. brucei GVR35 [6]; po 100 mg/kg for 10 days): 3/4
